Test results published in ChEMBL document CHEMBL1134438, “Stepwise modulation of neurokinin-3 and neurokinin-2 receptor affinity and selectivity in quinoline tachykinin receptor antagonists” (J Med Chem, 2001).

How the values were obtained:
[1] = biological target: T1, Substance-K receptor (Homo sapiens, UniProt P21452); test: Displacement of [125 I]-NKA binding to tachykinin receptor 2 in CHO membranes; type: cell membranes
T1 sequence (P21452 whole entry): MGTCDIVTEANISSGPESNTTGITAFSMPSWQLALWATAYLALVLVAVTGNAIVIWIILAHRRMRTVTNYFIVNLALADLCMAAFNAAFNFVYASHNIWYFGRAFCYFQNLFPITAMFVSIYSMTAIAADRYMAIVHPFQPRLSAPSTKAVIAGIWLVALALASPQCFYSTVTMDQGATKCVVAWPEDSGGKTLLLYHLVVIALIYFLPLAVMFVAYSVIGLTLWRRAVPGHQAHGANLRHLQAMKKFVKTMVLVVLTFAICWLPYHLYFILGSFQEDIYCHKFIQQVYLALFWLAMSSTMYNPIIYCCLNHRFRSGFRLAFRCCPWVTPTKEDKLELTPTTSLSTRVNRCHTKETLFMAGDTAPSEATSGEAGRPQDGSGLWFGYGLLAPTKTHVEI
Summary of the method: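 hNK-2-CHO crude membranes (~10 µg protein) were incubated with 0.15 nM [125I]-NKA for 90 min at 25 °C in Tris pH 7.4 buffer containing MnCl2, phosphoramidon and ovalbumin. Filtered through GF/C soaked in 0.1% PEI. Nonspecific binding defined with 0.5 µM cold NKA. Ki from IC50 by Cheng-Prusoff; duplicate curves, n = 3-5.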

[2] = biological target: T2, Neuromedin-K receptor (Homo sapiens, UniProt P29371); test: Displacement of [125 I]-[MePhe]-NKB binding to hNK-3-CHO (Chinese hamster ovary) membranes
T2 sequence (P29371 whole entry): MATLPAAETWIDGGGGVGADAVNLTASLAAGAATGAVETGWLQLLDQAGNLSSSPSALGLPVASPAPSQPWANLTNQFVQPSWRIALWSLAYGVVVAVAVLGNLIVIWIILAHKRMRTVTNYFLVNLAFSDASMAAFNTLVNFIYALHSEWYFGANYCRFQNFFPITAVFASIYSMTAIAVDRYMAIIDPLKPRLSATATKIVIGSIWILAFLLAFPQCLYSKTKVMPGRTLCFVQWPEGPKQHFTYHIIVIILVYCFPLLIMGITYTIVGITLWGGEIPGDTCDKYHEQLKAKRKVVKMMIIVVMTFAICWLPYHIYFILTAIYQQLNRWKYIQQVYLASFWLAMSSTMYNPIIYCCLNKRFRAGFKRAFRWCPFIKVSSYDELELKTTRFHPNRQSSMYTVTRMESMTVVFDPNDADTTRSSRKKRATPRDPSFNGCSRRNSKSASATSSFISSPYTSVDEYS
Summary of the method: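 hNK-3-CHO crude membranes (~15 µg protein) were incubated with 0.15 nM [125I]-[MePhe7]-NKB in 50 mM Tris pH 7.4, 4 mM MnCl2, 1 µM phosphoramidon, 0.1% ovalbumin for 90 min at 25 °C. Filtered through BSA-presoaked GF/C, then scintillation counted. Nonspecific binding defined with 0.5 µM cold [MePhe7]-NKB. Ki from IC50 by Cheng-Prusoff; duplicates, n = 3-5.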

[3] = Selectivity ratio (hNK-2/hNK-3) of the compound
[4] = biological target: Mu-type opioid receptor (Homo sapiens, UniProt P35372); test: Binding affinity towards human mu-opioid receptors in CHO (Chinese hamster ovary) cell lines; type: cell-based
Summary of the method: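 CHO cells stably expressing hMOR grown in serum-free suspension culture; membranes made by hypotonic lysis in 10 mM potassium phosphate pH 7.2 with 3 mM MgCl2. Binding run in triplicate at 10 µg/mL protein with 0.4-0.5 nM radioligand for 60 min at 30 °C. Nonspecific binding defined with 10 µM naloxone; filtration and scintillation counting. Duplicate concentration-response curves, n = 3-5 for potent compounds.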

[5] = biological target: T2, Neuromedin-K receptor; test: (§1) Cellular functional antagonistic activity against NKB-induced [Ca2+] mobilization in HEK cells stably expressing the hNK-3 receptor; type: cell-based, HEK293; conditions: read-out: pA2 (converted)
[6] = biological target: T3, Neuromedin-K receptor (Homo sapiens) (UniProt P29371); test: as §1; type: cell-based; conditions: HEK293
T3 sequence (whole entry): T2 sequence (P29371 whole entry)

[7] = biological target: T1, Substance-K receptor; test: Cellular functional antagonistic activity against NKA-induced [Ca2+] mobilization in HEK cells stably expressing the tachykinin receptor 2; conditions: read-out: pA2 (converted)
[8] = biological target: T4, Substance-K receptor (Homo sapiens) (UniProt P21452); test: as above; conditions: HEK293
T4 sequence (whole entry): T1 sequence (P21452 whole entry)

Sequence of Mu-type opioid receptor (P35372 whole entry): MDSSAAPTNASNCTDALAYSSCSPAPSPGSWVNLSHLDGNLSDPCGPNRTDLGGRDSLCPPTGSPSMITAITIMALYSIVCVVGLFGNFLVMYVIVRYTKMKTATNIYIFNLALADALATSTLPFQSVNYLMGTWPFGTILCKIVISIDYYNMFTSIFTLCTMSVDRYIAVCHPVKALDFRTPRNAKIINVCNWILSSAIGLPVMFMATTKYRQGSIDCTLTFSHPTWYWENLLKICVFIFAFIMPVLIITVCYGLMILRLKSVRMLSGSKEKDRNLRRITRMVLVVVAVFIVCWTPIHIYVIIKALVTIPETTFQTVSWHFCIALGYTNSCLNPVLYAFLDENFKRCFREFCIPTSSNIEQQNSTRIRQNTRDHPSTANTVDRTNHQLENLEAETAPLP

Row | Compound | Ki [1] [nM] | Ki [2] [nM] | Ratio [3] | Ki [4] [nM] | Kb [5] [nM] | Kb [6] [nM] | Kb [7] [nM] | Kb [8] [nM]
1 | CC[C@H](NC(=O)c1c(CN2CCN(C3CCCCC3)CC2)c(-c2ccccc2)nc2ccccc12)c1ccccc1 | 1.6 | 1.2 | 1.3 | 15.8 |  |  |  | 
2 | C[C@H](NC(=O)c1c(CN2CCC(N3CCOCC3)CC2)c(-c2ccccc2)nc2ccccc12)C1CCCCC1 | 0.8 | 0.8 | 1 | > 2500 |  |  |  | 
3 | CC[C@H](NC(=O)c1c(CN2CCC(N3CCCCC3)CC2)c(-c2ccccc2)nc2ccccc12)c1ccccc1 | 4.6 | 1.5 | 3.1 | 919 |  |  |  | 
4 | C[C@H](NC(=O)c1c(CN2CCC(N)CC2)c(-c2ccccc2)nc2ccccc12)C1CCCCC1 | 33 | 31.2 | 1.1 | 1780 |  |  |  | 
5 | C[C@H](NC(=O)c1c(CN2CCOCC2)c(-c2ccccc2)nc2ccccc12)C1CCCCC1 | 6.1 | 4.6 | 1.3 | > 2500 |  |  |  | 
6 | CC[C@H](NC(=O)c1c(CN(C)C)c(-c2ccccc2)nc2ccccc12)c1ccccc1 | 172 | 2.2 | 78 | 1680 |  |  |  | 
7 | CC(C)[C@H](NC(=O)c1c(CN(C)C)c(-c2ccccc2)nc2ccccc12)c1ccccc1 | 51.6 |  | 16 | > 2500 |  |  |  | 
8 | C[C@H](NC(=O)c1c(CN2CCC(N3CCCCC3)CC2)c(-c2ccccc2)nc2ccccc12)C(C)(C)C | 1 | 193 | 0.005 | ≥ 2000 |  |  |  | 
9 | CC[C@H](NC(=O)c1c(CN2CCCCC2)c(-c2ccccc2)nc2ccccc12)c1ccccc1 | 276 | 7 | 39 | > 2500 |  |  |  | 
10 | CCC(CC)NC(=O)c1c(CN2CCN(C(C)C)CC2)c(-c2ccccc2)nc2ccccc12 | 18.5 | 1210 | 0.015 |  |  |  |  | 
11 | CC(C)N1CCN(Cc2c(-c3ccccc3)nc3ccccc3c2C(=O)NC2CCCCC2)CC1 | 4.2 | 1250 | 0.003 | 226 |  |  |  | 
12 | CC[C@H](NC(=O)c1c(CN2CCN(C(C)C)CC2)c(-c2ccccc2)nc2ccccc12)c1ccccc1 |  |  | 3.1 | 98.6 |  |  |  | 
13 | CC[C@H](NC(=O)c1c(O)c(-c2ccccc2)nc2ccccc12)c1ccccc1 [TALNETANT] |  |  |  | 1860 |  |  |  | 
14 | C[C@H](NC(=O)c1c(CN2CCC(N3CCCCC3)CC2)c(-c2ccccc2)nc2ccccc12)C1CCCCC1 | 0.6 | 1.7 | 0.3 | 1320 | 2 | 2.6 | 10 | 9.9

Now from value to compound:

Row | Ki [1] [nM] | Ki [2] [nM] | Ratio [3] | Ki [4] [nM] | Kb [5] [nM] | Kb [6] [nM] | Kb [7] [nM] | Kb [8] [nM] | Compound
15 | 9.2 | 454 | 0.02 |  |  |  |  |  | CC(C)C(C)NC(=O)c1c(CN2CCN(C(C)C)CC2)c(-c2ccccc2)nc2ccccc12 (centres undefined)
16 | 22.2 | 4.7 | 4.7 | 203 |  |  |  |  | CC[C@H](NC(=O)c1c(CN2CCNCC2)c(-c2ccccc2)nc2ccccc12)c1ccccc1
17 | 1.5 | 1.2 | 1.2 | 120 |  |  |  |  | CC(C)[C@H](NC(=O)c1c(CN2CCN(C(C)C)CC2)c(-c2ccccc2)nc2ccccc12)c1ccccc1
18 | 811 | > 12000 | < 0.1 |  |  |  |  |  | CC(C)NC(=O)c1c(CN2CCN(C(C)C)CC2)c(-c2ccccc2)nc2ccccc12
19 | 1.2 | 1.4 | 0.9 | > 2500 |  |  |  |  | CC(C)C(=O)N1CCN(Cc2c(-c3ccccc3)nc3ccccc3c2C(=O)N[C@@H](C)C2CCCCC2)CC1
20 | 0.7 | 1.9 | 0.4 | 195 |  |  |  |  | CC(C)N1CCN(Cc2c(-c3ccccc3)nc3ccccc3c2C(=O)N[C@@H](C)C2CCCCC2)CC1
21 | 2.4 | 3.4 | 0.7 | 172 |  |  |  |  | C[C@H](NC(=O)c1c(CN2CCNCC2)c(-c2ccccc2)nc2ccccc12)C1CCCCC1
